Active and inactive are the calls of the source. The rule behind the calls is not given here.
Tests used:
[1] = molecular target: T1, Muscarinic acetylcholine receptor M1 (Homo sapiens, UniProt P11229); experiment: Displacement of [3H]N-methylscopolamine from human muscarinic M1 receptor expressed in CHO-K1 cells; type: cell-based
T1 sequence (P11229 whole entry): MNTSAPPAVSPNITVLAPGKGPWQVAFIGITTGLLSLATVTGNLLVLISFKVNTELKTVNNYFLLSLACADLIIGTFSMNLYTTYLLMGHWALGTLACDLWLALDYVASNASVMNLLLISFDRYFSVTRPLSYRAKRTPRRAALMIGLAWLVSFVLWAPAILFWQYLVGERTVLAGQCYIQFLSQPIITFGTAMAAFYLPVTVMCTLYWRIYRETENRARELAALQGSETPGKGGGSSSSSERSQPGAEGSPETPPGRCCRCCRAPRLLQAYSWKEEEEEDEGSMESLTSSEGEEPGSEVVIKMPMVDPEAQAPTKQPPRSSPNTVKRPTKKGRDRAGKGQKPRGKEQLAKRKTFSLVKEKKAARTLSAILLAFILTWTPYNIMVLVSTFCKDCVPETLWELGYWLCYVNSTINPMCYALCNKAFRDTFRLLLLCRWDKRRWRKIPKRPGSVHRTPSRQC

[2] = molecular target: T2, Muscarinic acetylcholine receptor M2 (Homo sapiens, UniProt P08172); experiment: Displacement of [3H]N-methylscopolamine from human muscarinic M2 receptor expressed in CHO-K1 cells; type: cell-based
T2 sequence (P08172 whole entry): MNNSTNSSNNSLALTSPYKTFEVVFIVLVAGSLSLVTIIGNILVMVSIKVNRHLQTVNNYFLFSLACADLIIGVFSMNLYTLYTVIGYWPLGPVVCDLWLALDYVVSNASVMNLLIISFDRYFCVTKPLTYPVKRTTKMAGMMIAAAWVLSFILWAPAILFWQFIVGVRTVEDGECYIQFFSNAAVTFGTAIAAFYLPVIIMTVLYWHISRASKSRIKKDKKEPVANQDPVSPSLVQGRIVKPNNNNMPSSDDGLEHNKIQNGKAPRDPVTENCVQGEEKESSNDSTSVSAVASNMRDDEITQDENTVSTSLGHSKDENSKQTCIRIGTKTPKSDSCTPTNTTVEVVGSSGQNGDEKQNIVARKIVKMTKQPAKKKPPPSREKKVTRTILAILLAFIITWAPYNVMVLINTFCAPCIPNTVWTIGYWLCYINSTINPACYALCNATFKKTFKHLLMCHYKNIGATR
Method in brief: (§1)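 Binding was measured in CHO-K1 stable transfectants expressing the human receptor subtype. Labelled ligand was [³H]-N-methylscopolamine chloride. Values are the mean of three experiments performed in triplicate.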

[3] = molecular target: T3, Muscarinic acetylcholine receptor M3 (Homo sapiens, UniProt P20309); experiment: Displacement of [3H]N-methylscopolamine from human muscarinic M3 receptor expressed in CHO-K1 cells; type: cell-based
Target sequence in this assay (P20309 whole entry): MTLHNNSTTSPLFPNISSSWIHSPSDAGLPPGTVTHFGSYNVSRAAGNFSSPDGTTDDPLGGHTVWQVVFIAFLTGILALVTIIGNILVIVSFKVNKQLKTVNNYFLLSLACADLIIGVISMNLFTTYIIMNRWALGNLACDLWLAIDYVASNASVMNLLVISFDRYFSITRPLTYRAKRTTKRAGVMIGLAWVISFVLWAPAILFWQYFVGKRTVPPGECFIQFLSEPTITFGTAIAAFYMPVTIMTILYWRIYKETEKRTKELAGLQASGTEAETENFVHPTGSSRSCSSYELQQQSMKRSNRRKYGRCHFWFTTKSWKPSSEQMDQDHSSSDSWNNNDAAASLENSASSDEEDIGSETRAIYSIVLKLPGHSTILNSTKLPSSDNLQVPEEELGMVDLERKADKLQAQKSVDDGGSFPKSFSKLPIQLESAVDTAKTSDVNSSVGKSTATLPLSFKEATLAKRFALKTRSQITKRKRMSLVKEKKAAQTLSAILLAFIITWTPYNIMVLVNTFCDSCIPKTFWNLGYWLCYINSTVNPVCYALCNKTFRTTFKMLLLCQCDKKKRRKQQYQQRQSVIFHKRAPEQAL

[4] = molecular target: T4, Muscarinic acetylcholine receptor M4 (Homo sapiens, UniProt P08173); experiment: Displacement of [3H]N-methylscopolamine from human muscarinic M4 receptor expressed in CHO-K1 cells; type: cell-based; method in brief: as §1
T4 sequence (P08173 whole entry): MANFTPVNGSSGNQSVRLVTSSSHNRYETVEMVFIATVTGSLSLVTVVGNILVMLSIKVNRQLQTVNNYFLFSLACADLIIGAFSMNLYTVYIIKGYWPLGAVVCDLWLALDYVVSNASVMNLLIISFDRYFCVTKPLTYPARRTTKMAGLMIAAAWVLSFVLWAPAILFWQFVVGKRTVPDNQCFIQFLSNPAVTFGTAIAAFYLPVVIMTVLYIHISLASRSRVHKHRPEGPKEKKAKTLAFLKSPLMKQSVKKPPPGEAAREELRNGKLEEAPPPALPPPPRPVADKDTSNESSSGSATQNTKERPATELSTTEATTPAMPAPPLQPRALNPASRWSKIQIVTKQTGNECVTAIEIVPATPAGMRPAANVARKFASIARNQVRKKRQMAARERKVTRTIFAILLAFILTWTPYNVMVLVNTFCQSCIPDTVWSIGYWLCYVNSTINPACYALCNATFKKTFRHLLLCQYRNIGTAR

[5] = molecular target: T5, Muscarinic acetylcholine receptor M5 (Homo sapiens, UniProt P08912); experiment: Displacement of [3H]N-methylscopolamine from human muscarinic M5 receptor expressed in CHO-K1 cells; type: cell-based; method in brief: as §1
T5 sequence (P08912 whole entry): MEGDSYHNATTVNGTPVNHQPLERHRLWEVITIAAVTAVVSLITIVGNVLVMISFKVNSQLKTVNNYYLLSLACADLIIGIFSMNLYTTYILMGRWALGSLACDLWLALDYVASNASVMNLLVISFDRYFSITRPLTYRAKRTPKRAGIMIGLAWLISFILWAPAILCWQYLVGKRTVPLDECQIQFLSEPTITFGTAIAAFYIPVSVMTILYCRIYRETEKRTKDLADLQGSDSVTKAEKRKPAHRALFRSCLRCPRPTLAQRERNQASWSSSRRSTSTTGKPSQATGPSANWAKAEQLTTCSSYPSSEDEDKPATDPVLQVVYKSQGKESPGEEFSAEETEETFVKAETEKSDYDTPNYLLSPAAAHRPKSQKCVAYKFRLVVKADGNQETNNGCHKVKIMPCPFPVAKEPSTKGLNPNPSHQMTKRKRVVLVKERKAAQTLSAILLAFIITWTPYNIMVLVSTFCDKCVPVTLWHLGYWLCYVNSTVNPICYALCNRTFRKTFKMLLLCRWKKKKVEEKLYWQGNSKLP

[6] = molecular target: T3, Muscarinic acetylcholine receptor M3; experiment: Antagonist activity at human muscarinic M3 receptor expressed in CHO cells assessed as inhibition of carbachol-induced Eu-GTP binding; type: cell-based
Method in brief: (§2)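 Membranes from CHO-K1 cells stably expressing the human receptor subtype. Agonist was carbachol, and the read-out was carbachol-stimulated binding of the non-hydrolysable analogue Eu-GTP to Gα subunits. pKb was estimated functionally by concentration-ratio analysis. Values are the mean of three experiments run in triplicate.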
Target sequence in this assay (P20309 whole entry, looked up): as the sequence (P20309 whole entry) above

[7] = molecular target: T6, Muscarinic acetylcholine receptor M4 (Homo sapiens) (UniProt P08173); experiment: Antagonist activity at human muscarinic M4 receptor expressed in CHO cells assessed as inhibition of carbachol-induced Eu-GTP binding; type: cell-based; method in brief: as §2
T6 sequence (whole entry): T4 sequence (P08173 whole entry)

[8] = molecular target: T7, Muscarinic acetylcholine receptor M5 (Homo sapiens) (UniProt P08912); experiment: Antagonist activity at human muscarinic M5 receptor expressed in CHO cells assessed as inhibition of carbachol-induced Eu-GTP binding; type: cell-based; method in brief: as §2
T7 sequence (whole entry): T5 sequence (P08912 whole entry)

[9] = molecular target: T8, Muscarinic acetylcholine receptor M1 (Homo sapiens) (UniProt P11229); experiment: Antagonist activity at human muscarinic M1 receptor expressed in CHO cells assessed as inhibition of basal Eu-GTP binding; type: cell-based
T8 sequence (whole entry): T1 sequence (P11229 whole entry)

[10] = molecular target: T9, Muscarinic acetylcholine receptor M2 (Homo sapiens) (UniProt P08172); experiment: Antagonist activity at human muscarinic M2 receptor expressed in CHO cells assessed as inhibition of basal Eu-GTP binding; type: cell-based
T9 sequence (whole entry): T2 sequence (P08172 whole entry)

[11] = molecular target: T3, Muscarinic acetylcholine receptor M3; experiment: Antagonist activity at human muscarinic M3 receptor expressed in CHO cells assessed as inhibition of basal Eu-GTP binding; type: cell-based
Target sequence in this assay (P20309 whole entry, looked up): as the sequence (P20309 whole entry) above

[12] = molecular target: T6, Muscarinic acetylcholine receptor M4 (Homo sapiens); experiment: Antagonist activity at human muscarinic M4 receptor expressed in CHO cells assessed as inhibition of basal Eu-GTP binding; type: cell-based
[13] = molecular target: T7, Muscarinic acetylcholine receptor M5 (Homo sapiens); experiment: Antagonist activity at human muscarinic M5 receptor expressed in CHO cells assessed as inhibition of basal Eu-GTP binding; type: cell-based
[14] = molecular target: T4, Muscarinic acetylcholine receptor M4; experiment: Antagonist activity at human muscarinic M4 receptor expressed in CHO cells assessed as blockade of carbachol-induced inhibition of forskolin-stimulated cAMP accumulation; type: functional, cell-based
[15] = molecular target: T8, Muscarinic acetylcholine receptor M1 (Homo sapiens); experiment: Antagonist activity at human muscarinic M1 receptor expressed in CHO cells assessed as inhibition of carbachol-induced Eu-GTP binding; type: cell-based; method in brief: as §2
[16] = molecular target: T9, Muscarinic acetylcholine receptor M2 (Homo sapiens); experiment: Antagonist activity at human muscarinic M2 receptor expressed in CHO cells assessed as inhibition of carbachol-induced Eu-GTP binding; type: cell-based; method in brief: as §2

Row | Ki [1] | Ki [2] | Ki [3] | Ki [4] | Ki [5] | pKb [6] | pKb [7] | pKb [8] | Activity [9] | Activity [10] | Activity [11] | Activity [12] | Activity [13] | EC50 [14] | IC50 [14] | pKb [15] | pKb [16] | Compound
1 | 8.32 µM | 4.37 µM | 3.63 µM | 2.69 µM | 25.7 µM | – | – | – | – | – | – | – | – | – | – | – | – | C[N+]1(C)CCC(C2CC[N+](C)(CCCC(O)(c3ccccc3)c3ccccc3)CC2)CC1 (configuration not stated)
2 | 0.603 µM | 7.24 µM | 0.661 µM | 1.17 µM | 1.41 µM | – | – | – | – | – | – | – | – | – | – | – | – | OC(CCCN1CCNCC1)(c1ccccc1)c1ccccc1
3 | 245 µM | 214 µM | 380 µM | 162 µM | 229 µM | – | – | – | – | – | – | – | – | – | – | – | – | CN(CCCC(O)(c1ccccc1)c1ccccc1)CCN(C)CCCC(O)(c1ccccc1)c1ccccc1
4 | 363 µM | 457 µM | 70.8 µM | 100 µM | 123 µM | – | – | – | – | – | – | – | – | – | – | – | – | OC(CCCN1CCN(c2ccccc2)CC1)(c1ccccc1)c1ccccc1
5 | 7.24 µM | 12 µM | 12.3 µM | 11.2 µM | 7.59 µM | – | – | – | – | – | – | – | – | – | – | – | – | C[N+](C)(CCCC(O)(c1ccccc1)c1ccccc1)CCC[N+](C)(C)CCCC(O)(c1ccccc1)c1ccccc1
6 | 2.95 µM | 23.4 µM | 4.07 µM | 4.79 µM | 9.55 µM | – | – | – | – | – | – | – | – | – | – | – | – | C[N+]1(C)CCN(CCCC(O)(c2ccccc2)c2ccccc2)CC1
7 | 7.76 µM | 35.5 µM | 7.41 µM | 9.77 µM | 13.5 µM | – | – | – | – | – | – | – | – | – | – | – | – | CN1CCN(CCCC(O)(c2ccccc2)c2ccccc2)CC1
8 | 0.603 µM | 0.363 µM | 0.372 µM | 0.0126 µM | 0.589 µM | 6.25 | 7.83 | 6.02 | inactive | inactive | inactive | inactive | inactive | 0.067 µM | 0.067 µM | 6.04 | 6.1 | C[N+]1(CCCC(O)(c2ccccc2)c2ccccc2)CCC(C2CC[N+](C)(CCCC(O)(c3ccccc3)c3ccccc3)CC2)CC1 (configuration not stated)
9 | 851 µM | 178 µM | 87.1 µM | 22.4 µM | 23.4 µM | – | – | – | – | – | – | – | – | – | – | – | – | OC(CCCN1CCN(CCCC(O)(c2ccccc2)c2ccccc2)CC1)(c1ccccc1)c1ccccc1
